# Screens: PubChem, Broad Institute
# CAL PDZ FP-1: CAL PDZ (human) peptide binding inhibition; inhibition, % at 24.9 µM; 0.92% of 300,000 active; AID 602252; Q9HD26; purified CAL PDZ, TMR-peptide fluorescence polarization, 1 h;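 active means mean inhibition of at least 30% with at least half of replicates also reaching 30%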;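 further: 0% = DMSO neutral control and 100% = excess unlabeled competitor peptide PRC23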
# miR122 inh: miR-122 inhibition in Huh7 cells. Huh7 miR-122 Renilla luciferase sensor, 48 h; neutral wells = 0, positive control = 100. activation (reporter increase), % at 12.5 µM. 0.3% of 340,000 active. AID 602342;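 active means mean replicate activation score at least 90 and every replicate individually at or above 90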;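 further: higher luciferase means less miR-122 activity so hits act as miR-122 inhibitors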
# CAL PDZ FP-2: blocks peptide binding to human CAL PDZ domain; purified CAL PDZ, TMR-peptide fluorescence polarization, 1 h; inhibition, % at 20 µM; 0.02% of 330,000 active; AID 504414;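 active means highest replicate inhibition of at least 40%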;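 further: plate controls were DMSO neutral control wells for no effect and unlabeled competitor peptide control wells for full effect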
#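 System: purified tagged CAL PDZ domain construct (CerCALP). Schedule: 1 h incubation at room temperature before polarization reading. Medium: 25 mM sodium phosphate pH 7.4, 150 mM NaCl, TCEP, IgG, Thesit. Read-out: percent inhibition from loss of millipolarization. Measured by: FP readout, S and P plane fluorescence. Probe or stimulus: fluorescent TMR peptide probe.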
# SR-BI DiI inh: blocks mouse SR-BI lipid uptake from DiI-HDL; Q61009; ldlA[mSR-BI] CHO cells, DiI-HDL uptake fluorescence, 3 h; inhibition, % at 12.5 µM; 0.96% of 320,000 active; AID 488896;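 active means mean replicate inhibition of at least 70% and a set share of replicates each scoring 70 or more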;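 further: 0% = median of neutral control wells and 100% = median of positive control wells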
# Target sequence (Q61009 whole entry, looked up): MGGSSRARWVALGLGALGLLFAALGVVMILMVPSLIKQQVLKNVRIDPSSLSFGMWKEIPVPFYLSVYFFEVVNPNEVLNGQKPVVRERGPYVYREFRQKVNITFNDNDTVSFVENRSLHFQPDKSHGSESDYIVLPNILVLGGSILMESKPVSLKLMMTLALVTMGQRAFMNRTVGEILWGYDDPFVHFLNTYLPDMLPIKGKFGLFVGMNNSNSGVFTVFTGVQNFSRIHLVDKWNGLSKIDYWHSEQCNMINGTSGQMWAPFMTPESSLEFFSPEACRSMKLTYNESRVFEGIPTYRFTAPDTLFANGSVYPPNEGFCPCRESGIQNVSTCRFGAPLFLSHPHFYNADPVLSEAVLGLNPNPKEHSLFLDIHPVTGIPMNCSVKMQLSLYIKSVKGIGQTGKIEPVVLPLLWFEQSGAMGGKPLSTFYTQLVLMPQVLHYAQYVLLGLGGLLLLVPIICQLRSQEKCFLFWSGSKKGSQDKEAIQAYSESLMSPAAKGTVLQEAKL
# SR-BI DiI-HDL act: SR-BI HDL lipid transfer activation | CHO ldlA[mSR-BI] cells, DiI-HDL uptake fluorescence, 3 h; 100 = double the neutral-control signal | activation, % at 12.5 µM | 0.096% of 320,000 active | AID 504775;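 active means mean replicate activation of at least 60% and every replicate at or above 60%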;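 further: 0% = median plate neutral-control signal and 100% = twice that signal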
#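 Material: SR-BI-overexpressing, LDLR-lacking CHO cells | Dosing: Single compound concentration, delivered by pin transfer | Probe or stimulus: Labelled HDL, 10 µg/mL | Signal: Bottom-read cell fluorescence after medium removal, ex 550/em 595 nm | Schedule: 3 h, 37 °C | Evaluation: HDL uptake via cellular fluorescence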
# ARNT TACC3 PPI: disruptors of human ARNT/TACC3 interaction | 0.66% of 390,000 active | Q9Y6A5 | AlphaScreen His-ARNT PAS-B/GST-TACC3 binding, luminescence; TACC3 fragment carries E629A point mutation | inhibition, % at 9.99 µM;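 active means mean inhibition of replicates at least 50% and at least half of replicates each reaching 50%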;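 further: 0% = complete ARNT plus TACC3 wells and 100% = ARNT alone without TACC3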
# Starred values were filed as active, the others as inactive; · = no result given; [ ] = another dose, or the depositor's remark. Rows were chosen to be rich in hits. Some 2.1% of all compounds tested hit in one or more screens of this group.
SMILES,CAL PDZ FP-1,miR122 inh,CAL PDZ FP-2,SR-BI DiI inh,SR-BI DiI-HDL act,ARNT TACC3 PPI
O=C(N[C@H]1CC[C@H](CCn2cc(C3CC3)nn2)O[C@@H]1CO)c1cccnc1,·,-0.8[16.7 µM],·,·,·,-23.1
Cc1noc(C)c1NC(=O)Nc1ccc2c(c1)C(=O)N([C@H](C)CO)C[C@@H](C)[C@H](CN(C)S(=O)(=O)c1c(C)noc1C)OCCCC[C@@H](C)O2,·,2.9[16.7 µM],·,·,·,-4.6
Oc1cccc(/C=N/NC(=S)NCCN2CCOCC2)c1O,·,-1.9,-1.2,·,·,69.2*
O=C(N[C@@H](Cc1c[nH]c2ccccc12)C(=O)O)C1CCN(S(=O)(=O)c2cccs2)CC1,70.6*,7.3,·,-2.1,2.1,-73.8
C/C(=C\C(=O)O)C(=O)Nc1nccs1,-3.8,0.2,-0.5,-3.2,3.2,2.0
COc1cc(C=NO)nc(-c2ccccn2)c1,-11.8,-3.7,-0.1,4.0,-4.0,59.2*
C[C@@H]1CN([C@@H](C)CO)S(=O)(=O)c2ccc(C3=CCCCC3)cc2O[C@@H]1CN(C)Cc1cccnc1,·,·,·,·,·,7.4
Cc1ccccc1S(=O)(=O)N1CC[C@@H]2[C@@H](CO)N(C)c3ccc(-c4ccccc4)cc3[C@@H]21,·,101.8*[16.7 µM],·,·,·,0.2
Nc1cccc(CCc2ccncc2)c1,-2.4,1.1,-0.8,2.4,-2.4,-2.8
CO[C@@H]1CC[C@@H]2CCN(C)C(=O)[C@@H](C)[C@H](OC)CN(C)C(=O)c3cc(C#N)ccc3OC[C@@H]1O2,·,·,·,·,·,-12.3
CC1=NN(C(N)=S)C(=O)C1N=Nc1ccccc1C (stereo not drawn),-4.6,0.0,-1.5,-5.3,5.3,-2.1
O=C(NCC(=O)N1CCN(Cc2ccccc2)CC1)c1ccc(Br)cc1,40.9*,-0.6,-1.1,5.8,-5.8,-0.8
COc1cc(-c2noc(CCCC(=O)Nc3cccnc3)n2)cc(OC)c1OC,68.9*,·,-1.2,-15.3,15.3,26.5
CC(=O)c1cccc(NC(=O)c2cc(S(=O)(=O)N3CCOCC3)cs2)c1,3.5,·,-2.7,77.5*,-77.5,0.3
C/C(=N\NC(=O)c1c(Cl)cnn1C)c1cccc(NC(=O)c2ccc(C)cc2)c1,-1.9,0.6,-1.1,84.8*,-84.8,-0.8
C[C@@H]1CCCCO[C@@H](CN(C)C(=O)Nc2ccc3c(c2)OCO3)[C@H](C)CN([C@H](C)CO)C(=O)c2cc(NC(=O)NC3CCCCC3)ccc2O1,·,-16.5[16.7 µM],·,·,·,5.5
CC1CCc2nc3ccccc3c(C(=O)OCC(=O)N(C)C3CCS(=O)(=O)C3)c2C1 (stereo not drawn),-5.8,·,-0.6,45.3,-45.3,-9.1
CC(=O)Nc1ccc2c(c1)C(=O)N(C)[C@H]1CC[C@H](CC(=O)NCCCN3CCOCC3)O[C@H]1CO2,·,-16.7[16.7 µM],·,·,·,-11.5
COc1ccccc1Oc1coc2cc(OC(=O)N3CCOCC3)ccc2c1=O,-2.3,-15.6,101.9*,-6.4,6.4,2.1
Cc1ccccc1-c1ccc(/C=C2/SC(N3CCOCC3)=NC2=O)o1,·,1.8,-1.0,3.2,-3.2,0.5
COc1ccc(NC(=O)Nc2ccc3c(c2)C(=O)N([C@@H](C)CO)C[C@@H](C)[C@H](CN(C)S(=O)(=O)c2ccc(C)cc2)OCCCC[C@@H](C)O3)cc1,·,-3.6[16.7 µM],·,·,·,-10.9
COc1cc(OC)c2c(-c3cccc(-c4ccc(OC(F)(F)F)cc4)c3)cc(=O)oc2c1,-4.7,-9.2,-0.9,16.1,-16.1,-3.6
COc1ccccc1NC(=O)c1ccc(NC(=O)c2cc3c(s2)CCC3)cc1,-0.1,·,-1.8,72.5*,-72.5,-6.6
CCOc1ccc(N2C(=O)Nc3ccccc3C2(O)C(=O)NCc2ccc3c(c2)OCO3)cc1 (stereo not drawn),-2.2,171.2*,-3.3,13.7,-13.7,-0.5
COCC(=O)N1C[C@@H]2[C@H](c3ccccc31)[C@H](CO)N2C(=O)C1CCCC1,·,20.0[16.7 µM],·,·,·,-13.0
SMILES,CAL PDZ FP-1,miR122 inh,CAL PDZ FP-2,SR-BI DiI inh,SR-BI DiI-HDL act,ARNT TACC3 PPI
C[C@H]1CCCCO[C@H](CN(C)S(=O)(=O)c2ccccc2)[C@@H](C)CN([C@@H](C)CO)C(=O)c2cc(NC(=O)Nc3ccc(F)cc3)ccc2O1,·,1.9[16.7 µM],·,·,·,5.4
COc1ccc(CCn2c(=O)[nH]c3cc(C(=O)N4CCN(c5ccccn5)CC4)ccc3c2=O)cc1OC,·,3.2,-0.1,80.6*,-80.6,2.0
Cc1ccc(N2C(=O)N3[C@H](c4ccc(Br)cc4)[C@@H]4C(=O)N(C(C)(C)C)C(=O)[C@@H]4[C@]3(C)C2=O)cc1,-2.7,-6.7,-1.3,-23.9,23.9,-1.8
O=C(CSc1nccc(-c2cccs2)n1)Nc1ccc(Cl)cc1,·,1.0,-2.8,5.0,-5.0,-1.2
COc1cc2oc3ccccc3c2cc1N(CC(=O)N(C)C)S(=O)(=O)c1ccccc1,4.4,113.9*,-2.3,0.5,-0.5,4.1
COc1ccc(C(=O)Nc2nc3c(s2)Cc2cc(OC)ccc2-3)cc1,-0.3,3.5,-0.1,86.6*,-86.6,28.1
C[C@@H]1CN([C@@H](C)CO)C(=O)Cc2cc(NS(=O)(=O)c3ccc(Cl)cc3)ccc2O[C@H]1CN(C)Cc1ccc(C(=O)Nc2ccccc2N)cc1,·,21.5[16.7 µM],·,·,·,3.2
O=C(C[C@H]1C[C@H]2c3cc(NC(=O)c4ccc5c(c4)OCO5)ccc3O[C@H]2[C@@H](CO)O1)NCc1cccnc1,·,4.5[16.7 µM],·,·,·,-2.8
O=[N+]([O-])c1cccc(NC(=S)NCc2ccncc2)c1,3.7,·,-0.1,21.2,-21.3,0.1
COc1cc(OC)c2c(-c3cccc(-c4ccc(N(C)C)cc4)c3)cc(=O)oc2c1,-3.7,97.2*,-0.5,54.7,-54.7,3.7
Cc1ccccc1NS(=O)(=O)c1cc(C(=O)NCc2ccco2)ccc1C,-1.8,70.8,-2.0,16.0,-16.0,9.6
Cc1ccc(Cn2cc(/C=N/NC(=O)Cc3nnc(NC(=O)c4ccc(C)cc4)s3)c3ccccc32)cc1,·,-5.2,1.3,77.5*,-77.5,-18.3
COc1cc(OC)cc(-c2sc3ccc(OC)cc3c2C#CCCO)c1,-2.8,·,0.4,76.5*,-76.5,3.3
COc1ccccc1CNC(=O)COC(=O)CC1CC2CCC1C2 (stereo not drawn),80.3*,·,-0.4,-17.6,17.6,-7.1
COc1ccccc1CNC(=O)C[C@H]1C[C@H]2c3cc(NC(=O)NC4CCCC4)ccc3O[C@H]2[C@H](CO)O1,·,-0.8[16.7 µM],·,·,·,1.9
N#C[C@@H]1[C@H](c2ccc(C3=CCCCC3)cc2)[C@H](CO)N1C(=O)NC1CCCCC1,·,·,·,·,·,8.4
CCCC(=O)Nc1ccc2c(c1)OC[C@@H](C)N(Cc1ccc(F)cc1)C[C@@H](C)[C@@H](OC)CN(C)C2=O,·,·,·,·,·,-1.4
C/C(=N\NC(=O)c1cccc(S(=O)(=O)Nc2cccc(Cl)c2)c1)c1cccs1,-5.3,148.4*,-2.0,19.0,-19.0,·
